Experimental findings from ChEMBL document CHEMBL1132689, “New tetracyclic analogues of photochemotherapeutic drugs 5-MOP and 8-MOP: synthesis, DNA interaction, and antiproliferative activity” (J Med Chem, 1999) are described below.

Calls of active or inactive are those of the source. The calls are words filed in the database; no cut-off is given here. Where only a bound is given, the exact number is not on record here.

The species entered for experiment [1] is Cavia porcellus. Briefly: The compound was tested for photo antiproliferative activity and ability to induce erythema on guinea pig skin; --- = absent. In kind it is functional, organism-based. The gist of the method: (§1)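 Depilated albino guinea pigs (outbred Dunkin-Hartley) given topical ethanol solution on skin, new compounds up to 50 μg cm-2, 5-MOP and 8-MOP at 10 μg cm-2; kept dark 45 min, then treated skin irradiated with 20 kJ m-2 UVA (lamps emitting over 90% at 365 nm); erythema scored after 48 h.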

The subject of experiment [2] is HL-60. Nature of the experiment: The compound was tested in vitro for growth inhibition against HL-60(human promyelocytic leukemia) cell line in the presence of UVA(ultra violet A irradiated). In kind it is functional, cell-based. Conditions: HL-60, light or radiation study.
The subject of experiment [3] is HeLa. Briefly: The compound was tested in vitro for growth inhibition against HeLa(human cervix adenocarcinoma) cell line in the dark. In kind it is functional, cell-based.
For experiment [4], the system named is HeLa. Briefly: The compound was tested in vitro for growth inhibition against HeLa(human cervix adenocarcinoma) cell line in the presence of UVA(ultra violet A irradiated). In kind it is functional, cell-based. Conditions: light or radiation study. The gist of the method:
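HeLa (F-12 with 10% heat-inactivated FCS) seeded 10^5/well for 24 h; medium changed to phenol red-free DMEM with test agent, 1 h later irradiated with UVA 0.793 J cm-2 at 365 nm; drug medium removed, cells kept 24 h in complete F-12; trypan blue viability; IC50 as 50% cell-number reduction versus control.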

Experiment [5] has as its system HL-60. Nature of the experiment: The compound was tested in vitro for growth inhibition against HL-60(human promyelocytic leukemia) cell line in the dark. The experiment is classed as functional, cell-based.
For experiment [6], the system named is Cavia porcellus. Briefly: The compound was tested for photo antiproliferative activity and ability to induce erythema on guinea pig skin; +++ = strong (without edema). In kind it is functional, organism-based. The gist of the method:
as §1

For experiment [7], the species on record is Cavia porcellus. Nature of the experiment: The compound was tested for photo antiproliferative activity and ability to induce erythema on guinea pig skin; +-- = mild. The experiment is classed as functional, organism-based. The gist of the method: as §1

As a reminder, the IC50 is the point on the concentration scale where inhibition reaches its midpoint. For the molecule `COc1c2c(C)cc(=O)oc2cc2oc3ccccc3c12`, in experiment [1], the Formation of erythema entry is “inactive”. Also, the IC50 is 4.5 µM in experiment [2], above 20 µM in experiment [3], above 20 µM in experiment [4] and above 20 µM in experiment [5].

As for `Cc1cc(=O)oc2cc3oc4ccccc4c3c(O)c12`, the Formation of erythema entry in experiment [1] was “inactive”. Also, the half-maximal inhibitory concentration (IC50) in experiment [2], in experiment [3], in experiment [4] and in experiment [5] was above 20 µM throughout.

As to `COc1c2occc2cc2ccc(=O)oc12` [METHOXSALEN], the IC50 is 5.4 µM in experiment [2], above 20 µM in experiment [3], 10 µM in experiment [4] and above 20 µM in experiment [5]. Moreover, the Formation of erythema result in experiment [6] was “Active”.

As for `Cc1cc(=O)oc2c(O)c3oc4c(c3cc12)CCCC4`, in experiment [1], the Formation of erythema result is “inactive”. Moreover, the IC50 in experiment [2], in experiment [3], in experiment [4] and in experiment [5] was above 20 µM in each case.

In the case of `Cc1cc(=O)oc2c(OCCCN(C)C)c3oc4ccccc4c3cc12`, in experiment [1], the Formation of erythema result was “inactive”. Moreover, the IC50 in experiment [2] worked out at 0.6 µM; in experiment [3], 9.6 µM; in experiment [4] it was 0.08 µM; in experiment [5], 4.2 µM.

On to `Cc1cc(=O)oc2cc3oc4c(c3c(O)c12)CCCC4`, for which, in experiment [1], the Formation of erythema entry was “inactive”. The IC50 was 7.3 µM in experiment [2], above 20 µM in experiment [3], above 20 µM in experiment [4] and above 20 µM in experiment [5].

As for `COc1c2oc(=O)cc(C)c2cc2c1oc1ccccc12`, the Formation of erythema result in experiment [1] is “inactive”. In addition, the IC50 in experiment [2] is 6.4 µM; in experiment [3], above 20 µM; in experiment [4] it was above 20 µM; in experiment [5], above 20 µM.

Regarding `Cc1cc(=O)oc2cc3oc4c(c3c(OCCCN(C)C)c12)CCCC4`, in experiment [7], the Formation of erythema entry is “+--”. Further, the IC50 in experiment [2] was 3.4 µM; in experiment [3] it was above 20 µM; in experiment [4], 3.7 µM; in experiment [5], 13.8 µM.

Regarding `COc1c2ccoc2cc2oc(=O)ccc12` [BERGAPTEN], the IC50 was 3.35 µM in experiment [2], above 20 µM in experiment [3], 16.3 µM in experiment [4] and above 20 µM in experiment [5]. The Formation of erythema entry in experiment [6] was “Active”.

Consider `COc1c2oc(=O)cc(C)c2cc2c3c(oc12)CCCC3`, for which the Formation of erythema result in experiment [1] was “inactive”. The IC50 in experiment [2] is 3.5 µM; in experiment [3], above 20 µM; in experiment [4], above 20 µM; in experiment [5], above 20 µM.

As to `Cc1cc(=O)oc2c(O)c3oc4ccccc4c3cc12`, the Formation of erythema entry in experiment [1] was “inactive”. Moreover, the IC50 in experiment [2], in experiment [3], in experiment [4] and in experiment [5] was above 20 µM each time.

As to `Cc1cc(=O)oc2c(OCCCN(C)C)c3oc4c(c3cc12)CCCC4`, the IC50 was 0.6 µM in experiment [2], above 20 µM in experiment [3], 1.2 µM in experiment [4] and 12.4 µM in experiment [5]. Further, the Formation of erythema entry in experiment [6] is “strong (without edema)”.

`Cc1cc(=O)oc2cc3oc4ccccc4c3c(OCCCN(C)C)c12`: the Formation of erythema entry in experiment [1] was “inactive”. In addition, the IC50 in experiment [2] is 0.73 µM; in experiment [3], above 20 µM; in experiment [4] it was 2.8 µM; in experiment [5] it was 9.2 µM.

`COc1c2c(C)cc(=O)oc2cc2oc3c(c12)CCCC3`: in experiment [1], the Formation of erythema entry is “inactive”. The concentration for half-maximal inhibition (IC50) in experiment [2] is 4.9 µM; in experiment [3], above 20 µM; in experiment [4] it was 4.6 µM; in experiment [5] it was above 20 µM.
